Screens: PubChem BioAssay, several laboratories
H9c2 protect = protects H9c2 cardiomyocytes from peroxide injury | H2O2 injury protection, ATPLite, 2 h | protection from H2O2 cell death, % at 20 µM | hit rate 0.63% among 360,000;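 active = compounds giving at least 50% protection of heart cells from peroxide-induced death in the single-dose screen, raw or plate-pattern-corrected value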;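 also: 0% = DMSO wells with peroxide and 100% = DMSO wells without peroxide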
UCH37 inh = human UCH37 deubiquitinating enzyme inhibition; purified proteasome/UCH37, Ub-AMC cleavage fluorescence; inhibition, % (no concentration beside the values); hit rate 0.33% among 330,000; AID 588478;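 active = mean inhibition over replicate wells above about 20%, limit read from the data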;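 also: 0% = compound-free wells with enzyme and 100% = wells lacking proteasome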
Target sequence (Q9Y5K5 whole entry, looked up): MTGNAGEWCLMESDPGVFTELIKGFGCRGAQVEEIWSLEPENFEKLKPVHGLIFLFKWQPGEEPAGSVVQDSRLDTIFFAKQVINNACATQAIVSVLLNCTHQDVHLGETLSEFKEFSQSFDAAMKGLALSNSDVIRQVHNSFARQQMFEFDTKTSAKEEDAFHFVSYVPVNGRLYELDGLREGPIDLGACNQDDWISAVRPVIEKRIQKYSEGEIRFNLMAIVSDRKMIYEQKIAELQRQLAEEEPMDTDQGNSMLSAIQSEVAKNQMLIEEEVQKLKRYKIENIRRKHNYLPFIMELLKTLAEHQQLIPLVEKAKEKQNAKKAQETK
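Material: Human UCH37 enzyme supplied as purified proteasome complex | Schedule: 30 min preincubation with enzyme, 25 min cleavage at room temperature | Detection: AMC fluorescence 355/460 nm | Measure: % inhibition of Ub-AMC cleavage fluorescence | Controls: Wells without proteasome as full block, compound-free enzyme plus substrate as uninhibited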
aDG glyco up = increases alpha dystroglycan glycosylation | Pro5-aDG cells, alpha-DG glycosylation AlphaScreen (IIH6); 0% Pro5, 100% B10-LARGE cell signal | hit rate 0.22% among 360,000 | activation, % at 10 µM;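 active = activation of at least 8% versus controls, or a plate z-score of at least 8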;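 also: Pro5 are CHO cells carrying HIG-tagged alpha-DG that lacks glycosylation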
B2AR ag = agonists of human beta-2 adrenergic receptor inducing internalization; Am2.2-beta2AR cells, FAP receptor internalization, flow cytometry; response, % (test concentration not listed); hit rate 0.43% among 340,000; AID 504454;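 active = response above a set limit, near 3 SD of response in nonfluorescent compounds, cut at about 42% in these data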
Target sequence (P07550 whole entry, looked up): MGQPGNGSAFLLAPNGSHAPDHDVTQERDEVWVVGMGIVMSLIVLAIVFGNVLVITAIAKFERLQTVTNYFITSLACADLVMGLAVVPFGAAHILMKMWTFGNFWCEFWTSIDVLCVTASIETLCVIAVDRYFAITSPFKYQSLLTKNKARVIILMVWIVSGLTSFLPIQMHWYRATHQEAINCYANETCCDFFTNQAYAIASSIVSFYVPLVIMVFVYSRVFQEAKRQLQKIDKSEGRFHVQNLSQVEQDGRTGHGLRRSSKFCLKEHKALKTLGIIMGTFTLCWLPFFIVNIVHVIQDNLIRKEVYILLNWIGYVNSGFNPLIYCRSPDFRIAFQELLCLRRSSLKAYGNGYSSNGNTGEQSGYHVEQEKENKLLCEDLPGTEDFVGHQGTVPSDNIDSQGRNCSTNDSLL
PfGluPho inh = PfG6PD (Plasmodium falciparum) enzyme inhibition | PfGluPho enzyme, NADPH resazurin-diaphorase fluorescence | inhibition, % at 20 µM | hit rate 0.78% among 350,000;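 active = inhibition reaching at least a set limit at 20 µM in the primary screen, cut at about 59% in these data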;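 also: 0% = DMSO wells with substrate and 100% = DMSO wells lacking glucose-6-phosphate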
HKDC1 inh = blocks human hexokinase HKDC1 activity; recombinant HKDC1, G6PDH/diaphorase resazurin coupled fluorescence; hit rate 0.16% among 340,000; AID 493160; inhibition, % at 20 µM;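 active = inhibition above about 35% when tested at 20 µM, limit read from the data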;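 also: plate controls were DMSO wells with enzyme for no effect and DMSO wells lacking enzyme for full effect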
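Test system: Recombinant HKDC1 (HK5) hexokinase enzyme, produced in-house | Input: HKDC1 at 5 µg/mL | Buffer or medium: Tris pH 8.0 buffer with MgCl2, Tween-20, BSA, BME | Schedule: 90 min reaction incubation at room temperature, dark | Technique: Resazurin-to-resorufin fluorescence via G6PDH and diaphorase coupling, 525/613 nm | Controls: DMSO wells with and without enzyme mix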
B2AR ag CP1 = activates human beta-2 adrenergic receptor. shares compounds with B2AR ag. Am2.2-beta2AR cells, FAP surface receptor, flow cytometry; hits give low values. percent response (surface receptor), % at 10 µM. hit rate 25% among 1,100;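 active = surface receptor percent response at or below 58%, roughly 3 SD from nonfluorescent compounds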
FAP fluor counter = flagged in Am2.2 fluorescence counterscreen for beta-2AR agonists. 1,100 tested, under 10 active. shares compounds with B2AR ag. Am2.2 cells, FAP fluorogen flow cytometry; hits give low values. calls only at 10 µM;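 active = percent response below a set limit in fluorescence channel 1 and below 50% in channel 8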
Starred values were filed as active, the others as inactive; i = inactive; · = no result shown. In the library only some 2.1% were active in any assay of this set; here they are far more common.

SMILES | H9c2 protect | UCH37 inh | aDG glyco up | B2AR ag | PfGluPho inh | HKDC1 inh | B2AR ag CP1 | FAP fluor counter
CC(=NN1CCN(Cc2ccccc2Cl)CC1)c1ccc(F)cc1 | · | 0.6 | · | · | · | · | · | ·
CC1=C(C)CC(C(=O)c2ccccc2)C(C(=O)O)C1 (stereo not drawn) | 2.3 | 3.2 | 0.0 | 4.3 | -7.2 | -9.3 | · | ·
Cc1nc(Nc2ccccc2)sc1C(=O)Nc1ccccc1 | -2.9 | -0.5 | 0.0 | 4.0 | 22.5 | -1.2 | · | ·
CC(NC(=O)C(=O)NN=Cc1ccccc1)c1ccccc1 (stereo not drawn) | · | 5.3 | · | · | · | · | · | ·
COc1ccc(CN2CCC(Oc3ccc(C(=O)N4CCCCC4)cc3)CC2)cc1C | -3.0 | 2.7 | 1.1 | 33.3 | -1.2 | -5.6 | 85.0 | i
C=CCn1c(SCC(=O)Nc2ccc(-c3nc4ccc(C)cc4s3)cc2)nnc1-c1ccncc1 | -8.0 | -217.7 | 0.0 | 57.5* | -2.9 | 6.2 | 104.0 | i
COc1ccccc1NC(=O)COc1ccc(C=NNC(=O)c2cccnc2)cc1 | · | -3.5 | · | · | · | · | · | ·
O=C(Nc1ccc2nc(-c3cccs3)c(-c3cccs3)nc2c1)N1CCOCC1 | 30.4 | -54.1 | -0.1 | 59.1* | 0.4 | 8.3 | 20.2* | i
c1ccc(CNc2nc(N3CCN(Cc4ccccc4)CC3)nc3ccccc23)cc1 | -12.9 | -75.6 | 1.3 | 16.4 | 24.6 | 2.7 | 97.8 | i
COC(=O)c1ccc(OC(=O)CS(=O)c2ccccc2[N+](=O)[O-])cc1 (stereo not drawn) | -6.2 | 2.5 | -0.2 | 5.7 | 0.6 | -13.1 | · | ·
CC(=NNC(=O)COc1ccccc1-c1ccccc1)c1ccc(O)cc1O | · | -2.1 | · | · | · | · | · | ·
COc1ccc(C=NNC(=O)c2cc(-c3cccc(C)c3)nc3ccccc23)cc1O | · | 3.0 | · | · | · | · | · | ·
OC(C#Cc1ccccn1)c1cccs1 (stereo not drawn) | -29.5 | -2.9 | -0.2 | 62.7* | 2.2 | 7.0 | 117.6 | i
COc1cccc(OC)c1OCC(O)CN1CCN(c2ccccc2)CC1 (stereo not drawn) | -0.9 | 5.8 | -0.1 | 48.1* | -16.9 | 5.6 | 126.2 | i
OC(CNCc1cccc(Cl)c1)c1ccccc1 (stereo not drawn) | -3.9 | 1.0 | 0.1 | -7.5 | -8.2 | -8.2 | 114.8 | i
COc1ccc(C=NNC(=O)c2ccncc2)cc1CN1CCCc2ccccc21 | · | 6.1 | · | · | · | · | · | ·
COc1cc2nc(N3CCNCC3)nc(N)c2cc1OC | 0.8 | -143.7 | 0.2 | 61.2* | 32.0 | 0.1 | 51.0* | i
CCCc1cc(=O)n2c(nc3ccccc32)[nH]1 | -12.3 | -47.6 | -0.2 | 67.8* | -1.9 | -3.9 | 94.7 | i
CCC(=O)Nc1ccc(-c2nn3c(C)nnc3s2)cc1C | 8.7 | 1.2 | -0.1 | 59.7* | -5.9 | -7.5 | 79.8 | i
COc1ccc(NC(=O)n2ncc3c(C)cccc32)cc1OC | -7.3 | 4.5 | 0.0 | 0.0 | 46.4 | 0.7 | · | ·
CC(=NNS(=O)(=O)c1cccc([N+](=O)[O-])c1)c1ccc2c(c1)OCO2 | · | 1.0 | · | · | · | · | · | ·
CCOc1cc(CNCc2ccccc2)ccc1OCc1ccc(Cl)cc1 | -23.0 | 6.9 | 1.0 | 14.5 | 18.7 | -3.9 | · | ·
O=C(Nc1ncc2c(n1)CC(c1cccc(Cl)c1)CC2=O)c1ccco1 (stereo not drawn) | 3.4 | 0.5 | 1.2 | 43.1* | 4.4 | -4.6 | 75.4 | i
O=C(COC(=O)c1ccccc1C(=O)c1ccc(Cl)c([N+](=O)[O-])c1)NC1CC1 | -35.4 | 1.9 | 0.0 | 42.8* | 0.7 | 1.7 | 68.1 | i
C[C@@H]1CC[C@H](Cc2ccc(-n3cccc3)cc2)N1C(=O)OC(C)(C)C | -20.8 | · | 0.0 | · | 18.1 | · | 96.5 | i
SMILES | H9c2 protect | UCH37 inh | aDG glyco up | B2AR ag | PfGluPho inh | HKDC1 inh | B2AR ag CP1 | FAP fluor counter
COc1ccc(C(C)=O)cc1CC(=O)N(Cc1ccccc1)c1ccccc1 | 2.4 | 1.6 | 0.0 | 44.7* | 10.0 | -2.4 | 58.5 | i
CN(C)c1ccc(-c2noc(C3CCN(S(=O)(=O)c4cccc(Cl)c4)CC3)n2)cc1 | -3.2 | -25.6 | -0.2 | 65.5* | 8.1 | -10.1 | 39.2* | i
O=C(CSc1nnc(-c2ccncc2)n1Cc1ccco1)N1c2ccccc2Sc2ccc(Cl)cc21 | 6.5 | 1.2 | 0.2 | 84.7* | -4.5 | -2.9 | 6.7* | i
C/C(C=NNC(=O)CSc1ccccn1)=C/c1ccc(C(C)C)cc1 | · | 1.1 | · | · | · | · | · | ·
Cc1cccc2c1NC(=O)/C2=C\C(=O)c1cccs1 | -10.3 | 2.1 | -0.2 | 8.4 | 28.3 | 9.1 | · | ·
CCOc1cc(C=NNc2nncc(-c3ccccc3)n2)ccc1O | · | 5.7 | · | · | · | · | · | ·
CCN(CC)c1ccc(C=NNC(=O)Nc2ccccc2)cc1 | · | -30.5 | · | · | · | · | · | ·
CCOC(=O)Cn1nc(C)n(-c2ccc(C(C)(C)C)cc2)c1=O | -2.7 | 3.2 | -0.2 | 51.0* | -9.6 | -7.0 | 108.6 | i
Oc1cccc(C(O)CNCc2ccc(-c3ccccc3)cc2)c1 (stereo not drawn) | 9.4 | 3.7 | 0.9 | 28.5 | -3.6 | -6.2 | · | ·
Cn1c(SCC(=O)N2c3ccccc3Sc3ccc(Cl)cc32)nnc1-c1ccco1 | 14.1 | -0.2 | -0.1 | -11.1 | 21.7 | 11.6 | · | ·
CC(CC(=O)Nc1ccc(C)c(Cl)c1)=NNC(=O)Cc1cnc(N)s1 | · | -0.5 | · | · | · | · | · | ·
CCn1c(SCC(=O)Nc2ccc3c(c2)c2ccccc2n3CC)nnc1-c1cnccn1 | 12.3 | -20.8 | 0.3 | 24.1 | -1.5 | 9.6 | · | ·
OC(CNC1Cc2ccccc2C1)c1ccccc1 (stereo not drawn) | 10.3 | 0.1 | 0.0 | -10.5 | 3.6 | -7.0 | 122.5 | i
CC(=O)Nc1ccc(S(=O)(=O)N2CCC(Oc3ccc(-n4cnnn4)cc3)CC2)cc1 | 6.6 | -1.3 | -0.5 | 88.1* | 11.5 | 3.7 | 11.6* | i
CCOc1cc(CNCC(O)c2ccccc2)cc(Cl)c1OC (stereo not drawn) | -4.5 | 0.5 | 1.8 | -0.3 | -8.4 | -14.0 | 110.4 | i
Cc1ccc(NN=C2CCCNC2=O)cc1 | · | 7.4 | · | · | · | · | · | ·
CC(=NNC(=O)c1ccccc1F)c1cccc(NC(=O)c2ccc(C)cc2)c1 | · | 3.7 | · | · | · | · | · | ·
S=C(NCCc1ccccc1)NN=Cc1cccs1 | · | 2.8 | · | · | · | · | · | ·
